This is a sample that favours compounds with a hit; in the whole collection about 2.4% have one here.
aDG glyco act = alpha-DG glycosylation activation. activation, % at 10 µM. 360,000 tested, 0.22% active. Pro5-aDG cells, alpha-DG glycosylation AlphaScreen (IIH6); 0% Pro5, 100% B10-LARGE cell signal;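 active = activation of at least 8% versus controls, or a plate z-score of at least 8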;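 also: Pro5 are CHO cells carrying HIG-tagged alpha-DG that lacks glycosylation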
NR2E3 ag-1 = NR2E3 (human) agonism. 320,000 tested, 0.12% active. inhibition of corepressor binding, % at 4.78 µM. GST-NR2E3/biotin-RetCOR TR-FRET, 1536-well. Q9Y5X4. AID 2300;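 active = percent inhibition above the cutoff of mean plus 3 SD of all tested compounds, set per screening campaign, cut at about 20% in these data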
Target sequence (Q9Y5X4 whole entry, looked up): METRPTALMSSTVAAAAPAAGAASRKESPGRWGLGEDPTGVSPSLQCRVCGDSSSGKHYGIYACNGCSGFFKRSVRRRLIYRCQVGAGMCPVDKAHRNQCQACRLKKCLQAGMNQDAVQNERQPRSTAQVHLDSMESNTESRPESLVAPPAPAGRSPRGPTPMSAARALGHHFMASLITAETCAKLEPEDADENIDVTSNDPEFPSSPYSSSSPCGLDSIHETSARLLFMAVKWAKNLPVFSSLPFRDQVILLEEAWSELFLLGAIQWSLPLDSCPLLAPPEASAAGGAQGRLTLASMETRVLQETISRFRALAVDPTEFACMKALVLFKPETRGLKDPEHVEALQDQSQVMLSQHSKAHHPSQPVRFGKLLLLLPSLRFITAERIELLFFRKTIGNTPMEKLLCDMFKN
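Material – GST-tagged NR2E3 plus biotinylated RetCOR corepressor · Quantity – NR2E3 fusion 1.35 nM · Times – 5 h incubation at 4 °C · Medium – pH 7.5 Tris-based buffer · Technique – TR-FRET, Eu(K)-anti-GST donor, streptavidin-D2 acceptor, ex 340, em 617/671 nm · Benchmarks – high control biotin, low control 0.6% DMSO · Format – 1536-well plates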
697 NFkB inh = inhibitors of the PMA/ionomycin-induced NF-kB reporter in 697 B cells | inhibition, % at 4 µM | 330,000 tested, 0.33% active | 697 B-cell NF-kB luciferase reporter, 16 h | AID 435022; in the data active = inhibition above about 35%
Jurkat NFkB inh = lowers PMA/ionomycin-induced NF-kB signal in Jurkat cells; PMA/ionomycin-induced NF-kB luciferase reporter, luminescence; inhibition, % at 4 µM; 330,000 tested, 0.53% active; AID 435003; in the data active = inhibition above about 50%
MPTP inh = inhibitors of mitochondrial permeability transition pore; inhibition, % at 10 µM; AID 602449; 360,000 tested, 1.4% active; isolated mouse mitochondria, Ca2+ swelling absorbance, 30 min;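 active = inhibition of 50% or more, scaled per plate between neutral and stimulator controls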
NR2E3 ag-2 = human photoreceptor-specific nuclear receptor agonism; Q9Y5X4; CHO-S Gal4-NCOR/VP16-NR2E3 two-hybrid, luciferase; inhibition of corepressor binding, % at 3.98 µM; 360,000 tested, 0.35% active;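 active = inhibition above the mean of all tested compounds plus 3 SD, cut at about 70% in these data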;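 also: higher means lower luciferase signal from less NR2E3 corepressor binding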
Jurkat NFkB conf = lowers PMA/ionomycin-induced NF-kB signal in Jurkat cells | shares compounds with Jurkat NFkB inh | Jurkat NF-kB luciferase, 16 h | inhibition, % at 4 µM | 2,700 tested, 27% active;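 active = inhibition reaching about 45% at 4 µM in either replicate, limit read from the data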
Numbers stand for hits; . = inactive; / = no result shown.

SMILES | aDG glyco act | NR2E3 ag-1 | 697 NFkB inh | Jurkat NFkB inh | MPTP inh | NR2E3 ag-2 | Jurkat NFkB conf
N#Cc1c(-c2ccc(Cl)cc2)cc(-c2ccccc2)nc1SCC(=O)O | . | . | . | . | . | . | /
COc1cccc(N2CCN(C(=O)c3[nH]c(C)c(C(C)=O)c3C)CC2)c1 | . | . | . | 55 | . | . | .
COc1ccc(C2=NOC(C(=O)NCc3ccc(F)cc3)C2)cc1OC (stereo not given) | . | . | . | 78 | . | . | 58
Cc1no[n+]([O-])c1COc1ccc(/C=N/n2nnnc2N)cc1 | . | . | . | 50 | . | . | .
O=C(C(=O)N1CCN(c2cccc(Cl)c2)CC1)c1cn(CC(=O)N2CCOCC2)c2ccccc12 | . | . | . | . | . | . | /
Nc1nc(-c2ccc3ccccc3c2)cs1 | . | . | . | . | . | . | .
O=C(Nc1nc2ccccc2[nH]1)c1cccc(Br)c1 | . | . | . | . | . | . | .
COc1cccc(Cn2nnc(C(=O)Nc3ccc(C)cc3)c2N)c1 | . | . | . | . | . | . | /
NCCCCCc1cn([C@@H](CCC(=O)O)C(=O)NCCCCCCCCCCC(=O)N2CCNCC2)nn1 | . | . | . | . | . | . | /
CC(C)N=c1cc2n(-c3ccc(Cl)cc3)c3ccccc3nc-2cc1Nc1ccc(Cl)cc1 | . | . | . | 73 | . | . | .
Cc1ccc(C)c(Sc2ccc(NC(=O)CCl)cc2)c1 | / | . | . | . | / | / | /
O=C(NCc1cccnc1)Nc1cccc([N+](=O)[O-])c1 | . | . | . | . | . | . | /
Cc1ccc(N/C(N)=N/c2nc(CSc3nnc(C)s3)cc(=O)[nH]2)c(C)c1 | . | . | . | 71.6 | . | . | 52.5
O=C(COC(=O)c1cccc(S(=O)(=O)N2CCCCC2)c1)NCc1cccc(Cl)c1 | . | / | / | / | . | . | /
CCOC(=O)c1sc(NC(=O)CSc2nc(C)cc(-c3ccccc3)n2)c(C#N)c1C | . | . | . | . | . | . | /
Cc1cc(-c2ccc(C)c(S(=O)(=O)N3CCN(c4ccc([N+](=O)[O-])cc4)CC3)c2)on1 | . | . | . | 54.5 | . | . | 63.5
Cc1ccc(O)c(NC(=O)c2cc(-c3cccs3)on2)c1 | . | . | . | 88 | . | . | .
O=C(Nc1nc2ccccc2[nH]1)c1cccc(F)c1 | . | . | . | . | . | . | .
COC(=O)c1cnn(-c2nc(OC)cc(OC)n2)c1C | . | . | . | . | . | . | /
CC(=O)Nc1ccc(S(=O)(=O)N2CCSC2c2ccco2)cc1 (stereo not given) | . | . | . | . | . | . | /
CC(C)[C@H](NS(=O)(=O)c1ccccc1F)C(=O)NC1CCCCC1 | . | / | . | . | . | . | /
CCO[C@@H]1OC(C(=O)NCc2nc3ccccc3[nH]2)=C[C@H](C(C)(C)C)[C@H]1CCCO | . | . | . | 73 | . | . | 55
CCCc1nc2oc3c(NCCCN(C)C)ncnc3c2c2c1CCCC2 | . | . | . | 89.7 | . | . | .
Oc1ccc2ccccc2c1N=Nc1ccccn1 | . | . | . | 62 | . | . | 52
Nc1ccc(N=Nc2ccccc2)c2cccnc12 | . | . | . | 84 | . | . | .
SMILES | aDG glyco act | NR2E3 ag-1 | 697 NFkB inh | Jurkat NFkB inh | MPTP inh | NR2E3 ag-2 | Jurkat NFkB conf
C/C(=N\NC(=O)C(C)Oc1ccc([N+](=O)[O-])cc1)c1ccccn1 (stereo not given) | . | . | . | 61 | . | . | .
COc1cccc(C(=O)Nc2ccc3nc(N4CCN(c5ncccn5)CC4)cc(C)c3c2)c1OC | / | . | . | . | / | / | /
O=C(Nc1ccc2c(c1)OCCO2)NC12CC3CC(CC(C3)C1)C2 | . | . | . | . | . | . | /
COc1cccc(N=Nc2ccc3cccnc3c2O)c1 | . | . | . | 95 | . | . | .
Cc1ccc(C(=O)COC(=O)[C@@H](NC(=O)c2ccco2)C(C)C)s1 | . | / | . | . | . | . | /
CC(C)(C)OC(=O)Nc1ccccc1-n1nnnc1C(C(=O)c1ccccc1)N1CCN(c2ccccn2)CC1 (stereo not given) | . | / | / | / | . | / | /
COc1ccc2c(c1)N(C)/C(=C/c1cccc[n+]1C)S2 | . | . | . | 61 | . | . | .

Bioassay records: PubChem BioAssay, several laboratories
